What is called Ki is a measure of affinity in units of concentration, obtained from inhibition or displacement.

The first assay is described as follows: Competitive reversible inhibition of rabbit liver guanase assessed as inhibition of guanine hydrolysis by Lineweaver-Burk plot method. Set-up: species or system Oryctolagus cuniculus. An outline of the steps:
(§1)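 Rabbit liver guanase (ammonium sulfate suspension, diluted to 0.1278 U/mL; 0.0077 units per assay) in 0.05 M Tris-HCl pH 7.4, 25°C, 1.0 mL final volume. Guanine 5–40 µM (5–6 levels) at fixed inhibitor 10, 20 or 30 µM (DMSO or methanol stocks). Initial rate from absorbance decrease at 245 nm, mean of two data sets; Ki from Lineweaver-Burk plots.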
As to `CCCCOC1CNC(=O)c2ncn(Cc3ccccc3)c2N1` (stereo unspecified), the inhibition constant (Ki) is 54 µM.

On to `COC1CNC(=O)c2ncn(Cc3ccccc3)c2N1` (stereo unspecified), for which the inhibition constant (Ki) came out at 40 µM.

In the case of `CCOC1CNC(=O)c2ncn(Cc3ccccc3)c2N1` (stereo unspecified), the Ki is 47 µM.

The next assay in a line: Inhibition of rabbit liver guanase assessed as inhibition of guanine hydrolysis by Lineweaver-Burk plot method. Also noted: species or system Oryctolagus cuniculus. An outline of the steps: as §1
Turning to `COc1ccc(Cn2cnc3c2NC(OC)CNC3=O)cc1` (stereo unspecified), the Ki was determined as 21 µM.

Turning to `CCOC1CNC(=O)c2ncn(Cc3ccc(OC)cc3)c2N1` (stereo unspecified), the inhibitory constant (Ki) worked out at 33.4 µM.

`COC1CNC(=O)c2ncn(Cc3ccc(F)cc3)c2N1` (stereo unspecified): the inhibitory constant (Ki) was 39.7 µM.

As to `COc1ccc(Cn2cnc3c2C(=O)NCC(OC)N3)cc1` (stereo unspecified), the Ki is 47.5 µM.

With `COC1CNC(=O)c2nc[nH]c2N1Cc1ccccc1` (stereo unspecified), the Ki turned out to be 8.8 µM.

For `COc1ccc(Cn2cnc3c2C(=O)NCC(OC)N3Cc2ccccc2)cc1` (stereo unspecified), the Ki was found to be 26.5 µM.

`CCOC1CNC(=O)c2c(ncn2Cc2ccc(OC)cc2)N1Cc1ccccc1` (stereo unspecified): the Ki stood at 43.8 µM.

Take `O=C1NC(O)CNc2nc[nH]c21` (stereo unspecified) [AZEPINOMYCIN]: the inhibition constant (Ki) came out at 2.5 µM.
